# Tests used:
# [1] = Antibacterial activity against Salmonella enterica subspecies enterica serotype Infantis OCC 2133 after 18 hrs; format: functional, Salmonella enterica subsp. enterica serovar Infantis; settings: OCC 2133, 18 h
# In short: (§1)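 Broth microdilution in Nutrient Broth No. 2; stocks in ethanol diluted to 0.01–128 µg/ml (triclosan) or 0.25–256 µg/ml (glycosides). Overnight 37 °C NB2 cultures diluted 1 in 10^4 in saline and added to the dilutions. Incubation at 37 °C with agitation, OD read every 15 min; MIC is the lowest concentration preventing any OD rise after 18 h.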
# Staphylococcus aureus [2] = assay: Antibacterial activity against Staphylococcus aureus OCC 104 after 18 hrs; format: functional; settings: OCC 104, 18 h; in short: as §1
# Enterococcus faecalis = assay: Antibacterial activity against Enterococcus faecalis ATCC 29212 after 18 hrs; format: functional; settings: ATCC 29212, 18 h; in short: as §1
# Escherichia coli [3] = assay: Antibacterial activity against Escherichia coli OCC 122 after 18 hrs; format: functional; settings: OCC 122, 18 h; in short: as §1
# Bacillus cereus = assay: Antibacterial activity against Bacillus cereus ATCC 14579 after 18 hrs; format: functional; settings: ATCC 14579, 18 h; in short: as §1
# Staphylococcus aureus [4] = assay: Antibacterial activity against Staphylococcus aureus OCC 106 after 18 hrs; format: functional; settings: OCC 106, 18 h; in short: as §1
# Streptococcus pyogenes = assay: Antibacterial activity against Streptococcus pyogenes ATCC 19615 after 18 hrs; format: functional; settings: ATCC 19615, 18 h
# In short: (§2)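 Broth microdilution in Nutrient Broth No. 2. Ethanol stocks were diluted in broth to 0.01–128 µg/ml for triclosan and 0.25–256 µg/ml for glycosides. Overnight 37°C NB2 cultures were diluted 1 in 10^4 in saline and added to the wells. Plates were incubated at 37°C with OD read every 15 min after agitation. MIC was the lowest concentration giving no OD increase at 18 h.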
# [5] = Antibacterial activity against Enterobacter cloacae ATCC 13047 after 18 hrs; format: functional, Enterobacter cloacae subsp. cloacae; settings: ATCC 13047, 18 h; in short: as §1
# Proteus vulgaris = assay: Antibacterial activity against Proteus vulgaris OCC 195 after 18 hrs; format: functional; settings: OCC 195, 18 h; in short: as §1
# Staphylococcus aureus [6] = assay: Antibacterial activity against Staphylococcus aureus ATCC 29213 after 18 hrs; format: functional; settings: ATCC 29213, 18 h; in short: as §1
# [7] = test system: Staphylococcus epidermidis; assay: Antibacterial activity against Staphylococcus epidermidis ATCC 14990 after 18 hrs; format: functional; settings: ATCC 14990, 18 h; in short: as §1
# Pseudomonas aeruginosa = assay: Antibacterial activity against Pseudomonas aeruginosa ATCC 27853 after 18 hrs; format: functional; settings: ATCC 27853, 18 h; in short: as §1
# [8] = test system: Salmonella enterica subsp. enterica serovar Abony; assay: Antibacterial activity against Salmonella enterica subspecies enterica serotype Abony NCTC 6017 after 18 hrs; format: functional; settings: NCTC 6017, 18 h; in short: as §1
# Streptococcus pneumoniae = assay: Antibacterial activity against Streptococcus pneumoniae 6305 after 18 hrs; format: functional; settings: Streptococcus pneumoniae, 6305, 18 h; in short: as §2
# Hafnia alvei = assay: Antibacterial activity against Hafnia alvei 13337 after 18 hrs; format: functional; settings: Hafnia alvei, 13337, 18 h; in short: as §1
# [9] = Antibacterial activity against Salmonella enterica subspecies enterica serotype Poona NCTC 4840 after 18 hrs; format: functional, Salmonella enterica subsp. enterica serovar Poona; settings: NCTC 4840, 18 h; in short: as §1
# [10] = Antibacterial activity against Salmonella enterica subspecies enterica serotype Arizonae OCC 706 after 18 hrs; format: functional, Salmonella enterica subsp. enterica serovar Arizonae; settings: OCC 706, 18 h; in short: as §1
# [11] = test system: Staphylococcus epidermidis; assay: Antibacterial activity against Staphylococcus epidermidis 155 after 18 hrs; format: functional; settings: Staphylococcus epidermidis, 155, 18 h; in short: as §1
# Escherichia coli [12] = assay: Antibacterial activity against Escherichia coli ATCC 8739 after 18 hrs; format: functional; settings: ATCC 8739, 18 h; in short: as §1
# Klebsiella pneumoniae = assay: Antibacterial activity against Klebsiella pneumoniae ATCC 13883 after 18 hrs; format: functional; settings: ATCC 13883, 18 h; in short: as §1
# Cronobacter sakazakii = assay: Antibacterial activity against Cronobacter sakazakii 29544 after 18 hrs; format: functional; settings: Cronobacter sakazakii, 29544, 18 h; in short: as §1
# Klebsiella aerogenes = assay: Antibacterial activity against Enterobacter aerogenes ATCC 13048 after 18 hrs; format: functional; settings: ATCC 13048, 18 h; in short: as §1
# Salmonella enteritidis = assay: Antibacterial activity against Salmonella enterica subspecies enterica serotype Enteritidis 13076 after 18 hrs; format: functional, Salmonella enterica subsp. enterica serovar Enteritidis; settings: Salmonella enterica, 13076, 18 h; in short: as §1
# Staphylococcus aureus [13] = assay: Antibacterial activity against Staphylococcus aureus ATCC 6538P after 18 hrs; format: functional; in short: as §1
# Escherichia coli [14] = assay: Antibacterial activity against Escherichia coli ATCC 35218 after 18 hrs; format: functional; settings: ATCC 35218, 18 h; in short: as §1
# [15] = Antibacterial activity against Salmonella enterica subspecies enterica serotype Indiana OCC 597 after 18 hrs; format: functional, Salmonella enterica subsp. enterica serovar Indiana; settings: OCC 597, 18 h; in short: as §1
# Salmonella typhimurium = assay: Antibacterial activity against Salmonella enterica subspecies enterica serotype typhimurium ATCC 14028 after 18 hrs; format: functional, Salmonella enterica subsp. enterica serovar Typhimurium; settings: ATCC 14028, 18 h; in short: as §1
# Proteus mirabilis = assay: Antibacterial activity against Proteus mirabilis ATCC 12453 after 18 hrs; format: functional; settings: ATCC 12453, 18 h; in short: as §1
compound,measurement,setting,value
Oc1cc(Cl)ccc1Oc1ccc(Cl)cc1Cl [TRICLOSAN],MIC,[1],0.5 to 1 µg/mL
same,MIC,Staphylococcus aureus [2],0.01 µg/mL
same,MIC,Enterococcus faecalis,8 µg/mL
same,MIC,Escherichia coli [3],0.1 to 0.5 µg/mL
same,MIC,Bacillus cereus,2 µg/mL
same,MIC,Staphylococcus aureus [4],0.01 µg/mL
same,MIC,Streptococcus pyogenes,1 µg/mL
same,MIC,[5],0.5 µg/mL
same,MIC,Proteus vulgaris,0.5 µg/mL
same,MIC,Staphylococcus aureus [6],0.01 µg/mL
same,MIC,[7],0.01 µg/mL
same,MIC,Pseudomonas aeruginosa,32 µg/mL
same,MIC,[8],0.5 to 1 µg/mL
same,MIC,Streptococcus pneumoniae,1 µg/mL
same,MIC,Hafnia alvei,0.1 µg/mL
same,MIC,[9],0.5 to 1 µg/mL
same,MIC,[10],0.5 to 1 µg/mL
same,MIC,[11],0.01 µg/mL
same,MIC,Escherichia coli [12],0.1 to 0.5 µg/mL
same,MIC,Klebsiella pneumoniae,0.1 µg/mL
same,MIC,Cronobacter sakazakii,0.5 µg/mL
same,MIC,Klebsiella aerogenes,0.5 µg/mL
same,MIC,Salmonella enteritidis,0.5 to 1 µg/mL
same,MIC,Staphylococcus aureus [13],0.01 µg/mL
same,MIC,Escherichia coli [14],0.1 to 0.5 µg/mL
same,MIC,[15],0.5 to 1 µg/mL
same,MIC,Salmonella typhimurium,0.5 to 1 µg/mL
same,MIC,Proteus mirabilis,0.5 µg/mL
